Laboratory results taken from ChEMBL document CHEMBL1126262, “2-(Aminomethyl)chromans that inhibit iron-dependent lipid peroxidation and protect against central nervous system trauma and ischemia” (J Med Chem, 1992).
Where “and” joins values, the source holds several entries; their conditions need not be identical. Equal values may be shown once. Calls of active or inactive are those of the source. No cut-off for these calls is given here.

How the values were obtained:
[1] = organism: Rattus norvegicus; assay: Tested in vitro for the inhibition of iron-dependent lipid peroxidation against rat brain homogenates, by malondialdehyde (MDA) formation assay; assay type: functional; conditions: Rattus norvegicus, Brain
[2] = system: Mus musculus; assay: Tested in vivo for neuroprotectant activity against mouse head injury(MHI) model; IA = Inactive; assay type: functional, organism-based
Method in brief: (§1)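 Unanesthetized male CF-1 mice (17-20 g), concussive head injury from 50-g weight dropped 18 cm (~900 g-cm). Vehicle (0.05 N HCl or 0.5% Tween 80) or drug, 0.001-30.0 mg/kg, iv bolus within 5 min postinjury (oral where indicated). Blind grip-string test at 1 h; groups of 20-25 mice, vehicle plus four dose groups; Duncan's multiple range test.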

[3] = system: Mus musculus; assay: Tested in vivo for neuroprotectant activity against mouse head injury(MHI) model.; assay type: functional; method in brief: as §1
[4] = organism: Mus musculus; assay: Lowest effective dosage in Mouse Head Injury Assay.; assay type: functional; method in brief: as §1
[5] = system: Mus musculus; assay: Antagonistic activity against potassium cyanide induced cytotoxic hypoxia in male CF-1 mice at a dose of 10 mg/kg(p<0.05); assay type: organism-based; set-up: dose 10 mg/kg; conditions: in vivo
[6] = system: Mus musculus; assay: Antagonistic activity against potassium cyanide induced cytotoxic hypoxia in male CF-1 mice at a dose of 20 mg/kg(p<0.05); assay type: organism-based; set-up: dose 20 mg/kg; conditions: in vivo
[7] = system: Mus musculus; assay: Antagonistic activity against potassium cyanide induced cytotoxic hypoxia in male CF-1 mice at a dose of 10 mg/kg; assay type: organism-based; set-up: dose 10 mg/kg; conditions: in vivo
[8] = organism: Mus musculus; assay: Lowest effective dosage using in Mouse Head Injury Assay; assay type: functional; method in brief: as §1

**Q.** How did the IC50 [1] turn out when `Cc1c(C)c2c(c(C)c1O)CCC(C)(CN1CCCC1)O2` (centres undefined) was run?
**A.** The IC50 was 1400 nM.

**Q.** How did the IC50 [1] turn out when `Cc1c(C)c2c(c(C)c1O)CC[C@@](C)(CCC[C@H](C)CCC[C@H](C)CCCC(C)C)O2` [ALPHA-TOCOPHEROL] was run?
**A.** The IC50 was 28000 nM.

**Q.** For `Cc1c(C)c2c(c(C)c1O)CCC(C)(C(=O)NCc1cccnc1)O2` (centres undefined), which IC50 [1] is on record?
**A.** The IC50 was 47000 nM.

**Q.** How did the Grip score [2] turn out when `CCN(CC)c1ccc(N2CCN(C(=O)C3(C)CCc4c(C)c(O)c(C)c(C)c4O3)CC2)nc1N(CC)CC` (centres undefined) was run?
**A.** Its Grip score is “inactive”.

**Q.** What about the IC50 [1] of the same molecule?
**A.** The IC50 was 200 nM.

**Q.** With `COc1ccc(N2CCN(C(=O)C3(C)CCc4c(C)c(O)c(C)c(C)c4O3)CC2)cc1` (centres undefined) as the molecule, how does the IC50 [1] read?
**A.** Its IC50 is 700 nM.

**Q.** `Cc1c(C)c2c(c(C)c1O)CCC(C)(C(=O)O)O2` (centres undefined) [TROLOX] was tested. Which IC50 [1] did it give?
**A.** The IC50 was 43000 nM.

**Q.** For `Cc1c(C)c2c(c(C)c1O)CCC(C)(CCN1CCN(c3cc(N4CCCC4)nc(N4CCCC4)n3)CC1)O2` (centres undefined), which Grip score [2] is on record?
**A.** Its Grip score is “inactive”.

**Q.** And the IC50 [1]?
**A.** Its IC50 is 1300 nM.

**Q.** What does the source list for `Cc1c(C)c2c(c(C)c1O)CCC(C)(C(=O)N1CCN(c3ccccn3)CC1)O2` (centres undefined)?
**A.** Grip score [3]: 8.2; Lowest effective dose [4]: 0.01 mg/kg; IC50 [1]: 1000 nM

**Q.** For `Cc1c(C)c2c(c(C)c1O)CCC(C)(C(=O)NCCN(C)C)O2` (centres undefined), which Grip score [2] is on record?
**A.** The Grip score was “inactive”.

**Q.** And the IC50 [1]?
**A.** The IC50 was 8700 nM.

**Q.** How did the IC50 [1] turn out when `Cc1c(C)c2c(c(C)c1O)CCC(C)(CNCCc1ccccn1)O2` (centres undefined) was run?
**A.** Its IC50 is 23000 nM.

**Q.** Which results are given for `Cc1c(C)c2c(c(C)c1O)CCC(C)(C(=O)Nc1ccccn1)O2` (centres undefined)?
**A.** Grip score [3]: 14.4; Lowest effective dose [4]: 0.01 mg/kg; IC50 [1]: 1800 nM

**Q.** With `Cc1c(C)c2c(c(C)c1O)CCC(C)(CNc1ccccn1)O2` (centres undefined) as the molecule, how does the Grip score [3] read?
**A.** Its Grip score is 12.3.

**Q.** What about the Lowest effective dose [4] of the same molecule?
**A.** The Lowest effective dose was 0.01 mg/kg.

**Q.** And the IC50 [1]?
**A.** Its IC50 is 200 nM.

**Q.** For `Cc1c(C)c2c(c(C)c1O)CCC(C)(C(=O)N1CCN(Cc3ccccc3)CC1)O2` (centres undefined), which IC50 [1] is on record?
**A.** Its IC50 is 1000 nM.

**Q.** For `Cc1c(C)c2c(c(C)c1O)CCC(C)(CN1CCN(c3ncccn3)CC1)O2` (centres undefined), which Grip score [3] is on record?
**A.** The Grip score was 10.3.

**Q.** What about the Lowest effective dose [4] of the same molecule?
**A.** Its Lowest effective dose is 0.01 mg/kg.

**Q.** And the IC50 [1]?
**A.** The IC50 was 1000 nM.

**Q.** Which results are given for `Cc1c(C)c2c(c(C)c1O)CCC(C)(CC(=O)N1CCN(c3cc(N4CCCC4)nc(N4CCCC4)n3)CC1)O2` (centres undefined)?
**A.** Grip score [2]: inactive; IC50 [1]: 1300 nM

**Q.** What does the source list for `Cc1c(C)c2c(c(C)c1O)CCC(C)(CN1CCN(Cc3ccccc3)CC1)O2.Cl.Cl` (centres undefined)?
**A.** Grip score [3]: 13; LD50 [5]: 130%; LD50 [6]: 181.4%; Lowest effective dose [4]: 0.01 mg/kg; IC50 [1]: 1000 nM

**Q.** For `Cc1c(C)c2c(c(C)c1O)CCC(C)(CN(C)CCc1ccccn1)O2` (centres undefined), which IC50 [1] is on record?
**A.** The IC50 was 177000 nM.

**Q.** `Cc1c(C)c2c(c(C)c1O)CCC(C)(C(=O)N1CCN(c3cc(N4CCCC4)nc(N4CCCC4)n3)CC1)O2` (centres undefined) was tested. Which Grip score [3] did it give?
**A.** Its Grip score is 17.5.

**Q.** What about the LD50 [7] of the same molecule?
**A.** The LD50 was 99.3%.

**Q.** And the LD50 [6]?
**A.** Its LD50 is 115.2%.

**Q.** What about the Lowest effective dose [8] of the same molecule?
**A.** The Lowest effective dose was 0.01 mg/kg.

**Q.** What about the IC50 [1] of the same molecule?
**A.** Its IC50 is 500 nM.

**Q.** Which IC50 [1] does the source give for `Cc1c(C)c2c(c(C)c1O)CCC(C)(C(=O)NCCc1ccccc1)O2` (centres undefined) here?
**A.** Its IC50 is 1300 nM.

**Q.** For `CCNc1cccnc1N1CCN(CC2(C)CCc3c(C)c(O)c(C)c(C)c3O2)CC1.Cl.O` (centres undefined), which Grip score [3] is on record?
**A.** Its Grip score is 10.4 and 11.9.

**Q.** What about the Lowest effective dose [4] of the same molecule?
**A.** Its Lowest effective dose is 0.01 mg/kg.

**Q.** What about the IC50 [1] of the same molecule?
**A.** Its IC50 is 1000 nM.

**Q.** `COc1ccc(CCNC(=O)C2(C)CCc3c(C)c(O)c(C)c(C)c3O2)cc1OC` (centres undefined) was tested. Which IC50 [1] did it give?
**A.** The IC50 was 4100 nM.

**Q.** How did the Grip score [3] turn out when `C[C@@H]1C[C@H]2[C@@H]3CCC4=CC(=O)C=C[C@]4(C)C3=CC[C@]2(C)[C@H]1C(=O)CN1CCN(c2cc(N3CCCC3)nc(N3CCCC3)n2)CC1` [TIRILAZAD] was run?
**A.** Its Grip score is 14.5.

**Q.** What about the LD50 [7] of the same molecule?
**A.** Its LD50 is 103.6%.

**Q.** What about the LD50 [6] of the same molecule?
**A.** Its LD50 is 128.4%.

**Q.** And the Lowest effective dose [4]?
**A.** The Lowest effective dose was 0.003 mg/kg.

**Q.** For `Cc1c(C)c2c(c(C)c1O)CCC(C)(CNCCc1ccccc1)O2.O=C(O)C(=O)O` (centres undefined), which Grip score [3] is on record?
**A.** Its Grip score is 8.7.

**Q.** What about the Lowest effective dose [4] of the same molecule?
**A.** The Lowest effective dose was 1 mg/kg.

**Q.** And the IC50 [1]?
**A.** Its IC50 is 900 nM.

**Q.** With `COc1ccc(N2CCN(CC3(C)CCc4c(C)c(O)c(C)c(C)c4O3)CC2)cc1` (centres undefined) as the molecule, how does the IC50 [1] read?
**A.** Its IC50 is 200 nM.

**Q.** For `Cc1c(C)c2c(c(C)c1O)CCC(C)(CNCCCc1ccccc1)O2` (centres undefined), which IC50 [1] is on record?
**A.** Its IC50 is 1000 nM.

**Q.** `Cc1c(C)c2c(c(C)c1O)CCC(C)(CNCc1cccnc1)O2` (centres undefined) was tested. Which IC50 [1] did it give?
**A.** The IC50 was 48000 nM.

**Q.** `CCNc1cccnc1N1CCN(C(=O)C2(C)CCc3c(C)c(O)c(C)c(C)c3O2)CC1` (centres undefined) was tested. Which IC50 [1] did it give?
**A.** Its IC50 is 12000 nM.
